Measurements published in ChEMBL document CHEMBL2034842, “Synthesis, anti-Candida activity, and cytotoxicity of new (4-(4-iodophenyl)thiazol-2-yl)hydrazine derivatives” (Eur J Med Chem, 2012).
≈ marks a conversion by molar mass, not a printed value.

Assays:
[1] = tested on: Pichia kudriavzevii; experiment: Antifungal activity against 3 strains of Candida krusei after 24 hrs by […]; assay type: functional
[2] = Cytotoxicity against human Hep2 cells assessed as cell survival fraction at 50 ug/mL after 24 hrs by trypan blue exclusion method; assay type: cell-based; conditions: HEp-2 cells, read-out: Survival
Outline: (§1)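 Hep2 cells grown in DMEM + 10% FBS + 1% pen/strep at 37 °C, 5% CO2, used at 60–70% confluency. Exponential-phase cells (1 × 10^5/mL) incubated 24 h with six concentrations (100–0.05), final DMSO ≤0.5%. Controls were cells alone or cells + DMSO, with 1 mM sodium nitroprusside as positive control. Cells scraped off, mixed 1:1 with 0.4% trypan blue and counted on a hemocytometer by two operators. Blue cells were scored dead; results given as % viable cells.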

[3] = tested on: Candida albicans; experiment: Antifungal activity against 10 strains of Candida albicans after 24 hrs by […]; assay type: functional
[4] = tested on: Candida tropicalis; experiment: Antifungal activity against 4 strains of Candida tropicalis after 24 hrs by […]; assay type: functional
[5] = Cytotoxicity against human Hep2 cells assessed as cell survival fraction at 10 ug/mL after 24 hrs by trypan blue exclusion method; assay type: cell-based; conditions: HEp-2 cells, read-out: Survival; outline: as §1
[6] = tested on: Escherichia coli; experiment: Antibacterial activity against Escherichia coli after 18 to 22 hrs by […]; assay type: functional
[7] = Antiproliferative activity against human Hep2 cells assessed as cell survival fraction at 10 ug/mL after 24 hrs by MTT assay; assay type: cell-based; conditions: HEp-2 cells, read-out: Survival
Outline: (§2)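 Hep2 (human laryngeal carcinoma) cells maintained in DMEM + 10% FBS + 1% pen/strep, 37 °C, 5% CO2. Seeded in triplicate at 1 × 10^5/well in serum-free medium and exposed 24 h at 37 °C to six compound concentrations (100–0.05). DMSO stock diluted in medium, final DMSO ≤0.5%. MTT reagent added for 2 h at 37 °C, then detergent for 2 h at RT in the dark. Read as OD550 minus OD650.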

[8] = Antiproliferative activity against human Hep2 cells assessed as cell survival fraction at 100 ug/mL after 24 hrs by MTT assay; assay type: cell-based; conditions: HEp-2 cells, read-out: Survival; outline: as §2
[9] = Cytotoxicity against human Hep2 cells assessed as cell survival fraction at 0.5 ug/mL after 24 hrs by trypan blue exclusion method; assay type: cell-based; conditions: HEp-2 cells, read-out: Survival; outline: as §1
[10] = tested on: HEp-2; experiment: Antiproliferative activity against human Hep2 cells assessed as cell survival fraction after 24 hrs by MTT assay; assay type: cell-based; conditions: HEp-2, 24 h
Outline: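 Hep2 laryngeal carcinoma cells seeded in triplicate at 1 × 10^5/well in serum-free DMEM. Exposed 24 h at 37 °C, 5% CO2, to six concentrations ([…]); DMSO ≤0.5%. MTT reagent added for 2 h at 37 °C, then detergent for 2 h at room temperature in the dark. OD550 minus OD650 read. EC50 from ≥3 independent experiments.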

[11] = tested on: Streptococcus pyogenes; experiment: Antibacterial activity against Streptococcus pyogenes after 18 to 22 hrs by […]; assay type: functional
[12] = tested on: Enterococcus faecalis; experiment: Antibacterial activity against Enterococcus faecalis after 18 to 22 hrs by […]; assay type: functional
[13] = tested on: Staphylococcus aureus; experiment: Antibacterial activity against Staphylococcus aureus after 18 to 22 hrs by […]; assay type: functional
[14] = tested on: Staphylococcus warneri; experiment: Antibacterial activity against Staphylococcus warneri after 18 to 22 hrs by […]; assay type: functional
[15] = tested on: HEp-2; experiment: Cytotoxicity against human Hep2 cells assessed as cell survival fraction after 24 hrs by trypan blue exclusion method; assay type: cell-based; conditions: HEp-2, 24 h
Outline: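 Hep2 cells in DMEM with 10% FBS and 1% penicillin-streptomycin, at 37 °C, 5% CO2, grown to 60–70% confluency. Seeded at 1 × 10^5/mL and exposed 24 h to six concentrations ([…]); DMSO ≤0.5%. Controls were cells alone, cells with DMSO, and 1 mM nitroprusside. Scraped cells mixed 1:1 with 0.4% trypan blue; blue cells counted as dead by hemocytometer, two operators. EC50 from ≥3 independent experiments.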

[16] = tested on: Nakaseomyces glabratus; experiment: Antifungal activity against 4 strains of Candida glabrata after 24 hrs by […]; assay type: functional
[17] = Antiproliferative activity against human Hep2 cells assessed as cell survival fraction at 50 ug/mL after 24 hrs by MTT assay; assay type: cell-based; conditions: HEp-2 cells, read-out: Survival; outline: as §2
[18] = Antiproliferative activity against human Hep2 cells assessed as cell survival fraction at 0.5 ug/mL after 24 hrs by MTT assay; assay type: cell-based; conditions: HEp-2 cells, read-out: Survival; outline: as §2
[19] = tested on: Klebsiella aerogenes; experiment: Antibacterial activity against Enterobacter aerogenes after 18 to 22 hrs by […]; assay type: functional
[20] = tested on: [Candida] sake; experiment: Antifungal activity against 2 strains of Candida sake after 24 hrs by […]; assay type: functional; conditions: Fermentozyma sake
[21] = Cytotoxicity against human Hep2 cells assessed as cell survival fraction at 100 ug/mL after 24 hrs by trypan blue exclusion method; assay type: cell-based; conditions: HEp-2 cells, read-out: Survival; outline: as §1
[22] = Cytotoxicity against human Hep2 cells assessed as cell survival fraction at 5 ug/mL after 24 hrs by trypan blue exclusion method; assay type: cell-based; conditions: HEp-2 cells, read-out: Survival; outline: as §1
[23] = tested on: Proteus vulgaris; experiment: Antibacterial activity against Proteus vulgaris after 18 to 22 hrs by […]; assay type: functional
[24] = Antiproliferative activity against human Hep2 cells assessed as cell survival fraction at 5 ug/mL after 24 hrs by MTT assay; assay type: cell-based; conditions: HEp-2 cells, read-out: Survival; outline: as §2
[25] = Cytotoxicity against human Hep2 cells assessed as cell survival fraction at 0.05 ug/mL after 24 hrs by trypan blue exclusion method; assay type: cell-based; conditions: HEp-2 cells, read-out: Survival; outline: as §1
[26] = Antiproliferative activity against human Hep2 cells assessed as cell survival fraction at 0.05 ug/mL after 24 hrs by MTT assay; assay type: cell-based; conditions: HEp-2 cells, read-out: Survival; outline: as §2
[27] = tested on: Candida parapsilosis; experiment: Antifungal activity against 4 strains of Candida parapsilosis after 24 hrs by […]; assay type: functional; conditions: Lodderomyces parapsilosis
[28] = tested on: Klebsiella pneumoniae; experiment: Antibacterial activity against Klebsiella pneumoniae after 18 to 22 hrs by […]; assay type: functional

Row | Structure (SMILES) | MIC [1] | viability at 24 h, 50 ug/mL [2] | MIC [3] | MIC [4] | viability at 24 h, 10 ug/mL [5] | MIC [6] | viability at 24 h, 10 ug/mL [7] | viability at 24 h, 100 ug/mL [8] | viability at 24 h, 0.5 ug/mL [9] | EC50 [10] | MIC [11] | MIC [12] | MIC [13] | MIC [14] | EC50 [15] | MIC [16] | viability at 24 h, 50 ug/mL [17] | viability at 24 h, 0.5 ug/mL [18] | MIC [19] | MIC [20] | further results
1 | C/C(=N\Nc1nc(-c2ccc(I)cc2)cs1)c1ccncc1 | 2 µg/mL (≈ 4.76 µM) | 37% | 0.25 µg/mL (≈ 0.595 µM) | 0.5 µg/mL (≈ 1.19 µM) | 30% | 16 µg/mL (≈ 38.1 µM) | 35% | 0% | 85% | 25 µg/mL (≈ 59.5 µM) | 4 µg/mL (≈ 9.52 µM) | 4 µg/mL (≈ 9.52 µM) | 8 µg/mL (≈ 19 µM) | 8 µg/mL (≈ 19 µM) | 30 µg/mL (≈ 71.4 µM) | 2 µg/mL (≈ 4.76 µM) | 10% | 95% | > 128 µg/mL | 4 µg/mL (≈ 9.52 µM) | viability at 24 h, 100 ug/mL [21]: 0%; viability at 24 h, 5 ug/mL [22]: 66%; MIC [23]: 16 µg/mL (≈ 38.1 µM); viability at 24 h, 5 ug/mL [24]: 58%; viability at 24 h, 0.05 ug/mL [25]: 90%; viability at 24 h, 0.05 ug/mL [26]: 95%; MIC [27]: 2 µg/mL (≈ 4.76 µM); MIC [28]: > 128 µg/mL
2 | Ic1ccc(-c2csc(N/N=C/c3cccc4ccccc34)n2)cc1 | 64 µg/mL (≈ 141 µM) | 39% | 0.25 µg/mL (≈ 0.549 µM) | 0.5 µg/mL (≈ 1.1 µM) | 73% | 16 µg/mL (≈ 35.1 µM) | 80% | 2% | 80% | 35 µg/mL (≈ 76.9 µM) | 32 µg/mL (≈ 70.3 µM) | 32 µg/mL (≈ 70.3 µM) | > 128 µg/mL | > 128 µg/mL | 40 µg/mL (≈ 87.8 µM) | 2 µg/mL (≈ 4.39 µM) | 5% | 80% | 16 µg/mL (≈ 35.1 µM) | 64 µg/mL (≈ 141 µM) | viability at 24 h, 100 ug/mL [21]: 0%; viability at 24 h, 5 ug/mL [22]: 80%; MIC [23]: 16 µg/mL (≈ 35.1 µM); viability at 24 h, 5 ug/mL [24]: 78%; viability at 24 h, 0.05 ug/mL [25]: 90%; viability at 24 h, 0.05 ug/mL [26]: 95%; MIC [27]: 2 µg/mL (≈ 4.39 µM); MIC [28]: 16 µg/mL (≈ 35.1 µM)
3 | CC1CC/C(=N\Nc2nc(-c3ccc(I)cc3)cs2)C1 (configuration not stated) | 2 µg/mL (≈ 5.03 µM) | 69% | 0.25 µg/mL (≈ 0.629 µM) | 0.5 µg/mL (≈ 1.26 µM) | 88% | 32 µg/mL (≈ 80.5 µM) | 90% | 10% | 92% | 50 µg/mL (≈ 126 µM) | 32 µg/mL (≈ 80.5 µM) | 32 µg/mL (≈ 80.5 µM) | 32 µg/mL (≈ 80.5 µM) | 32 µg/mL (≈ 80.5 µM) | 51 µg/mL (≈ 128 µM) | 2 µg/mL (≈ 5.03 µM) | 28% | 100% | 32 µg/mL (≈ 80.5 µM) | 4 µg/mL (≈ 10.1 µM) | viability at 24 h, 100 ug/mL [21]: 0%; viability at 24 h, 5 ug/mL [22]: 83%; MIC [23]: 32 µg/mL (≈ 80.5 µM); viability at 24 h, 5 ug/mL [24]: 92%; viability at 24 h, 0.05 ug/mL [25]: 95%; viability at 24 h, 0.05 ug/mL [26]: 100%; MIC [27]: 2 µg/mL (≈ 5.03 µM); MIC [28]: > 128 µg/mL
4 | CC1CCC/C1=N\Nc1nc(-c2ccc(I)cc2)cs1 (configuration not stated) | 2 µg/mL (≈ 5.03 µM) | 0% | 0.25 µg/mL (≈ 0.629 µM) | 0.5 µg/mL (≈ 1.26 µM) | 70% | 32 µg/mL (≈ 80.5 µM) | 36% | 6% | 89% | 30 µg/mL (≈ 75.5 µM) | 8 µg/mL (≈ 20.1 µM) | 32 µg/mL (≈ 80.5 µM) | 32 µg/mL (≈ 80.5 µM) | 32 µg/mL (≈ 80.5 µM) | 30 µg/mL (≈ 75.5 µM) | 2 µg/mL (≈ 5.03 µM) | 12% | 90% | > 128 µg/mL | 32 µg/mL (≈ 80.5 µM) | viability at 24 h, 100 ug/mL [21]: 0%; viability at 24 h, 5 ug/mL [22]: 67%; MIC [23]: 32 µg/mL (≈ 80.5 µM); viability at 24 h, 5 ug/mL [24]: 60%; viability at 24 h, 0.05 ug/mL [25]: 92%; viability at 24 h, 0.05 ug/mL [26]: 100%; MIC [27]: 2 µg/mL (≈ 5.03 µM); MIC [28]: > 128 µg/mL
